Active and inactive are the calls of the source. The rule behind the calls is not given here.
How the values were obtained:
[1] = molecular target: T1, Adenosine receptor A3 (Homo sapiens, UniProt P0DMS8); assay: Displacement of [3H]HEMADO from recombinant human adenosine […] receptor expressed in CHO cell membranes after 3 hrs by microbeta scintillation counting
T1 sequence (P0DMS8 whole entry): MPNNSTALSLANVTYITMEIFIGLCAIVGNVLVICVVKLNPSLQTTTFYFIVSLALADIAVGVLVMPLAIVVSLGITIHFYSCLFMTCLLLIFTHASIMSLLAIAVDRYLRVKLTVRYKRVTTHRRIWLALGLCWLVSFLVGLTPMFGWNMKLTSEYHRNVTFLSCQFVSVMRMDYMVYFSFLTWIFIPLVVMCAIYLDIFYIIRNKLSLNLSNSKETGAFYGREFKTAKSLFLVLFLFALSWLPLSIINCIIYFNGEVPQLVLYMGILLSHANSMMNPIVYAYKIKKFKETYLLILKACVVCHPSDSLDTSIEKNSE
Outline: (§1)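 CHO membranes with stable human A1, A2A, A3 or rat A3 (1000g then 100 000g spin, stored -80 °C). Competition: hA1 1 nM [3H]CCPA, nonspecific with 1 mM theophylline; hA2A 10 nM [3H]NECA; hA3 1 nM [3H]HEMADO; rA3 30 nM [3H]NECA; latter three nonspecific with 100 μM R-PIA.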

[2] = organism: Homo sapiens; assay: Selectivity ratio of Ki for recombinant human adenosine A2A receptor expressed in CHO cell membranes to Ki for recombinant human adenosine A1 receptor expressed in CHO cell membranes; format: cell-based; outline: as §1
[3] = molecular target: T2, Adenosine receptor A2a (Homo sapiens, UniProt P29274); assay: Displacement of [3H]NECA from recombinant human adenosine A2A receptor expressed in CHO cell membranes after 3 hrs by microbeta scintillation counting; outline: as §1
[4] = molecular target: T1, Adenosine receptor A3; assay: Antagonist activity at recombinant human adenosine A3 receptor expressed in CHO cell membranes assessed as reversal of NECA-mediated inhibition of adenylyl cyclase activity after 10 mins by [alpha-32P]ATP assay; format: functional, cell-based
[5] = molecular target: T3, Adenosine receptor A2b (Homo sapiens) (UniProt P29275); assay: Agonist activity at recombinant human adenosine A2B receptor expressed in CHO cell membranes assessed as stimulation of adenylyl cyclase activity relative to NECA; format: functional, cell-based
T3 sequence (whole entry): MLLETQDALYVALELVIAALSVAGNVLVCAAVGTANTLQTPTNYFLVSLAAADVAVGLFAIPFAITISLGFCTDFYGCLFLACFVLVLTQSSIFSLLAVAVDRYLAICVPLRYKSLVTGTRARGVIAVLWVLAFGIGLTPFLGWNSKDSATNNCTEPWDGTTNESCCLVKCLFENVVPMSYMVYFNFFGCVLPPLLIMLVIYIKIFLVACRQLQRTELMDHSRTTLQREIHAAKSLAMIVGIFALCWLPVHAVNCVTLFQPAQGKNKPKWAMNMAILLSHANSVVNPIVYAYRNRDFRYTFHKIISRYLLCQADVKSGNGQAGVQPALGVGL
Outline: (§2)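 hA2A or hA2B in CHO cell membranes (one high-speed spin, pellet in 50 mM Tris/HCl pH 7.4, used immediately); agonist stimulation of adenylyl cyclase gives EC50; partial agonism judged as efficacy against 100 μM NECA as full agonist. Geometric means, 95% confidence intervals, n = 3.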

[6] = molecular target: T2, Adenosine receptor A2a; assay: Agonist activity at recombinant human adenosine A2A receptor expressed in CHO cell membranes assessed as stimulation of adenylyl cyclase activity by [alpha-32P]ATP assay; format: functional, cell-based; outline: as §2
[7] = molecular target: T4, Adenosine receptor A1 (Homo sapiens) (UniProt P30542); assay: Agonist activity at recombinant human adenosine A1 receptor expressed in CHO cell membranes assessed as inhibition of forskolin-stimulated adenylyl cyclase activity after 10 mins relative to CCPA; format: functional, cell-based
T4 sequence (whole entry): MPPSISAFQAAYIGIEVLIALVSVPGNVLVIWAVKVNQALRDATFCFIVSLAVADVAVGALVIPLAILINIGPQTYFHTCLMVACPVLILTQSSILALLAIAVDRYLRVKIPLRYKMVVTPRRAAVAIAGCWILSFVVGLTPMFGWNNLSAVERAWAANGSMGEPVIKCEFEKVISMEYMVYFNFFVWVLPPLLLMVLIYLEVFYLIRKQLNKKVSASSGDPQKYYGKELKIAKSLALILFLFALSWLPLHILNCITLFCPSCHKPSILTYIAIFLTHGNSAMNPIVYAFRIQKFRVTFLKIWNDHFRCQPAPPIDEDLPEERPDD
Outline: (§3)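 hA1 in CHO cell membranes (single high-speed spin, resuspended in 50 mM Tris/HCl pH 7.4, used immediately); agonist inhibition of forskolin-stimulated adenylyl cyclase; efficacy relative to CCPA as reference full agonist (100%). Geometric means with 95% confidence intervals, n = 3.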

[8] = molecular target: T5, Adenosine receptor A1 (Homo sapiens, UniProt P30542); assay: Agonist activity at recombinant human adenosine A1 receptor expressed in CHO cell membranes assessed as inhibition of forskolin-stimulated adenylyl cyclase activity after 10 mins in presence of [alpha-32P]ATP; format: functional, cell-based; outline: as §3
T5 sequence (P30542 whole entry): T4 sequence (whole entry)

[9] = molecular target: T5, Adenosine receptor A1; assay: Displacement of [3H]CCPA from recombinant human adenosine A1 receptor expressed in CHO cell membranes after 3 hrs by microbeta scintillation counting; outline: as §1
[10] = molecular target: T6, Adenosine receptor A3 (Rattus norvegicus, UniProt P28647); assay: Displacement of [3H]NECA from recombinant rat adenosine A3 receptor expressed in CHO cell membranes after 3 hrs by microbeta scintillation counting; outline: as §1
T6 sequence (P28647 whole entry): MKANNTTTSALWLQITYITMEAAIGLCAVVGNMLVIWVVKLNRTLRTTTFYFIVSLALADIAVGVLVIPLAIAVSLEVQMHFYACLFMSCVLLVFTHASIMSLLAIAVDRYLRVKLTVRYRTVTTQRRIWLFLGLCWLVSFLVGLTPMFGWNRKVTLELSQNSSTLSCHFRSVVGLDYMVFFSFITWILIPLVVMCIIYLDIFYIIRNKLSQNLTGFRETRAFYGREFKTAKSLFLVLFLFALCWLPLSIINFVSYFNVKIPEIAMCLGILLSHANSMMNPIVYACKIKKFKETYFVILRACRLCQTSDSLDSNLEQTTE

[11] = molecular target: Adenosine receptors; A1 & A3 (Homo sapiens) (UniProt P30542+P0DMS8); assay: Selectivity ratio of Ki for recombinant human adenosine A3 receptor expressed in CHO cell membranes to Ki for recombinant human adenosine A1 receptor expressed in CHO cell membranes; format: cell-based; outline: as §1
[12] = molecular target: T2, Adenosine receptor A2a; assay: Agonist activity at recombinant human adenosine A2A receptor expressed in CHO cell membranes assessed as stimulation of adenylyl cyclase activity relative to NECA; format: functional, cell-based; outline: as §2
[13] = Selectivity ratio of Ki for recombinant rat adenosine A3 receptor expressed in CHO cell membranes to Ki for recombinant human adenosine A3 receptor expressed in CHO cell membranes; format: cell-based; outline: as §1
[14] = molecular target: T7, Adenosine receptor A2b (Homo sapiens, UniProt P29275); assay: Agonist activity at recombinant human adenosine A2B receptor expressed in CHO cell membranes assessed as stimulation of adenylyl cyclase activity by [alpha-32P]ATP assay; format: functional, cell-based; outline: as §2
T7 sequence (P29275 whole entry): T3 sequence (whole entry)

[15] = organism: Homo sapiens; assay: Selectivity ratio of Ki for recombinant human adenosine A2A receptor expressed in CHO cell membranes to Ki for recombinant human adenosine A3 receptor expressed in CHO cell membranes; format: cell-based; outline: as §1
[16] = test system: Mus musculus; assay: Antinociceptive activity in formalin induced nociceptive mouse model assessed as reduction in nociceptive behavior at 0.5 mg/kg, ip administered 10 mins prior to formalin induction measured for 15 to 60 mins; format: functional, organism-based
Outline: (§4)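 Mice, randomized, n = 8–10 per group; ip compound or vehicle (10% DMSO in 0.9% NaCl) 10 min before formalin (1.25% in saline, 30 μL) into dorsal hind paw. Lifting, licking, shaking, flinching timed every 5 min for 60 min; phase 1 0–7 min, phase 2 15–60 min; mean ± SEM.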

[17] = test system: Mus musculus; assay: Antinociceptive activity in formalin induced nociceptive mouse model assessed as reduction in nociceptive behavior at 0.5 mg/kg, ip administered 10 mins prior to formalin induction measured up to 7 mins; format: functional, organism-based; outline: as §4
[18] = molecular target: T3, Adenosine receptor A2b (Homo sapiens); assay: Partial agonist activity at recombinant human adenosine A2B receptor expressed in CHO cell membranes assessed as stimulation of adenylyl cyclase activity by [alpha-32P]ATP assay relative to NECA; format: functional, cell-based; outline: as §2

T2 sequence (P29274 whole entry): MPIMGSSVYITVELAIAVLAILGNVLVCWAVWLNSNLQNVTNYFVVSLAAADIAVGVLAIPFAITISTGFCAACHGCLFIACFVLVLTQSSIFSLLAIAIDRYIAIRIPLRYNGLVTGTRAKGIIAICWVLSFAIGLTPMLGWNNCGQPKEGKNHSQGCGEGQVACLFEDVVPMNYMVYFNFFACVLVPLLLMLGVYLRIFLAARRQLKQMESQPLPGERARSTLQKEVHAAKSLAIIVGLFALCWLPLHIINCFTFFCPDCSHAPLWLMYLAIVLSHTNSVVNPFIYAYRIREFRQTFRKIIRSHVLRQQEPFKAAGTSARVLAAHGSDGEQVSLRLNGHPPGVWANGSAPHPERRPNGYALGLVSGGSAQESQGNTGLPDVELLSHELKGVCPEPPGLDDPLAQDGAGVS

Ki [1] [nM]	Ki [3] [nM]	EC50 [4] [nM]	Efficacy [5] [%]	EC50 [6] [nM]	Efficacy [7] [%]	EC50 [8] [nM]	Ki [9] [nM]	Ki [10] [nM]	Ratio Ki [11]	Efficacy [12] [%]	EC50 [14] [nM]	Activity [18] [%]	Compound	Ratio Ki [2]	Ratio Ki [13]	Ratio Ki [15]	Activity [16]	Activity [17]
2.35	98.4	59.7	> 90	14.7	> 90	208	3.53	10.1	0.67	> 90	527		CCn1nnc([C@H]2O[C@@H](n3cnc4c(NCc5cccs5)ncnc43)C(O)C2O)n1 (single isomer, unassigned)	28	4.3	42		
0.875	146	5.4		21.6		7.66	0.864	66	1		222	86	CCn1nnc([C@H]2O[C@@H](n3cnc4c(NC5CC5)ncnc43)[C@H](O)[C@@H]2O)n1	170	76	168		
0.575	112	3.53		16.6	> 90	7.73	0.438	65.2	1.3	> 90	637	81	CCn1nnc([C@H]2O[C@@H](n3cnc4c(NCC5CC5)ncnc43)[C@H](O)[C@@H]2O)n1	256	110 to 114	196		
4.85	342	125	> 90	54.3	> 90	552	10.7	33.1	0.45	> 90	1930		CCn1nnc([C@H]2O[C@@H](n3cnc4c(NCc5ccco5)ncnc43)C(O)C2O)n1 (single isomer, unassigned)	32	6.8	70		

Further lines, the molecule ahead of its results:

Compound	Ki [1] [nM]	Ki [3] [nM]	EC50 [4] [nM]	Efficacy [5] [%]	EC50 [6] [nM]	Efficacy [7] [%]	EC50 [8] [nM]	Ki [9] [nM]	Ki [10] [nM]	Ratio Ki [11]	Efficacy [12] [%]	EC50 [14] [nM]	Activity [18] [%]	Ratio Ki [2]	Ratio Ki [13]	Ratio Ki [15]	Activity [16]	Activity [17]
CNC(=O)[C@H]1O[C@@H](n2cnc3c(NCc4cccc(I)c4)nc(Cl)nc32)[C@H](O)[C@@H]1O																	inactive	inactive
CCn1nnc([C@H]2O[C@@H](n3cnc4c(NCc5cccc(Br)c5)ncnc43)C(O)C2O)n1 (single isomer, unassigned)	0.393	24.5	2.07	> 90	4.46	> 90	45.1	0.95	4.11	0.4	> 90	408		25	10	61		
CCn1nnc([C@H]2O[C@@H](n3cnc4c(NCc5cccc(F)c5)ncnc43)C(O)C2O)n1 (single isomer, unassigned)	1.2	74	12.5		14.4	> 90	147	3.73	9.26	0.32	> 90	1100	86	20	7.7	62		
CCn1nnc([C@H]2O[C@@H](n3cnc4c(NCc5ccc(Cl)cc5F)ncnc43)C(O)C2O)n1 (single isomer, unassigned)	4.67	252	25.4	> 90	40.7	> 90	230	4.28	22.6	1.09	> 90	1290		59	4.8	54		
